Active and inactive are the calls of the source. The calls are words filed in the database; no cut-off is given here.
How the values were obtained:
[1] = tested on: MDA-MB-231; experiment: Antiinvasive activity in human MDA-MB-231 cells assessed as inhibition of cell invasion at 5 uM by boyden chamber method relative to control; assay type: functional
[2] = tested on: MDA-MB-231; experiment: Ex vivo antitumor activity against human MDA-MB-231 cells co-cultured with neonatal Swiss mouse bone in BGJb medium assessed as inhibition of tumor growth at 5 uM administered simultaneously with cancer cells measured on day 5 post treatment by Gaussia luciferase reporter gene assay relative to control; assay type: functional
In short: (§1)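 Calvariae from […] Swiss mouse pups were punched into 4 or 5 mm disks. Each was seeded with 1 x 10^4 tumor cells (lentiviral secreted Gaussia luciferase/GFP-blasticidin, FACS-sorted GFP+) in BGJb plus 10% fetal calf serum at 37°C, 5% CO2. After 24 h bones moved to fresh wells; medium changed every 2 days. Conditioned-medium luciferase read as RLU. Biological triplicate, mean ± SD, Welch's t-test.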

[3] = tested on: MDA-MB-231; experiment: Ex vivo antitumor activity against human MDA-MB-231 cells co-cultured with neonatal Swiss mouse bone in BGJb medium assessed as inhibition of tumor growth at 5 uM administered simultaneously with cancer cells measured on day 7 post treatment by Gaussia luciferase reporter gene assay relative to control; assay type: functional; in short: as §1
[4] = tested on: MDA-MB-231; experiment: Ex vivo antitumor activity against human MDA-MB-231 cells co-cultured with neonatal Swiss mouse bone in BGJb medium assessed as inhibition of tumor growth at 5 uM administered on day 2 post cancer cells addition measured on day 5 post treatment by Gaussia luciferase reporter gene assay relative to control; assay type: functional; in short: as §1
[5] = tested on: MDA-MB-231; experiment: Ex vivo antitumor activity against human MDA-MB-231 cells co-cultured with neonatal Swiss mouse bone in BGJb medium assessed as inhibition of tumor growth at 5 uM administered on day 2 post cancer cells addition measured on day 7 post treatment by Gaussia luciferase reporter gene assay relative to control; assay type: functional; in short: as §1
[6] = tested on: MDA-MB-231; experiment: Antiinvasive activity in human MDA-MB-231 cells by boyden chamber method; assay type: functional, cell-based
[7] = tested on: MDA-MB-231; experiment: Cytotoxicity against human MDA-MB-231 cells at 0.625 to 5 uM after 24 hrs; assay type: cell-based; details: mda-mb-231, 24 h
[8] = tested on: U-87 MG; experiment: Antiinvasive activity in human U87 cells at 5 uM by boyden chamber method; assay type: functional, cell-based; details: U-87MG ATCC
[9] = tested on: NCI-H460; experiment: Antiinvasive activity in human NCI-H460 cells at 5 uM by boyden chamber method; assay type: functional, cell-based
[10] = tested on: MIA PaCa-2; experiment: Antiinvasive activity in human MIAPaCa2 cells at 5 uM by boyden chamber method; assay type: functional, cell-based
[11] = tested on: U-87 MG; experiment: Cytotoxicity against human U87 cells after 24 hrs; assay type: cell-based; details: u-87mg atcc
[12] = tested on: NCI-H460; experiment: Cytotoxicity against human NCI-H460 cells after 24 hrs; assay type: cell-based; details: nci-h460, 24 h
[13] = tested on: MIA PaCa-2; experiment: Cytotoxicity against human MIAPaCa2 cells after 24 hrs; assay type: cell-based; details: mia paca-2, 24 h
[14] = tested on: MDA-MB-231; experiment: Antimigratory activity in human MDA-MB-231 cells at 10 uM after 9 hrs by wound healing assay; assay type: functional, cell-based
In short: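 Confluent monolayers in 12-well plates were scratched with a micropipette tip, washed, then cultured in complete medium with compound. Gap width between wound edges was measured by microscopy in three random regions right after wounding and at 6 and 9 h.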

[15] = Inhibition of angiogenesis in human HRMEC assessed as inhibition of endothelial cell tube formation up to 10 uM after 8 hrs by microscopic analysis
In short: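 Primary human retinal microvascular endothelial cells were grown on Matrigel in complete medium for 8 h, then tubule formation was measured. Significance was assessed by ANOVA.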

[16] = tested on: MDA-MB-231; experiment: Cytotoxicity against human MDA-MB-231 cells at 12.5 uM after 3 days by MTS assay; assay type: cell-based; details: mda-mb-231, 72 h
[17] = tested on: Bone; experiment: Down regulation of TRAP expression in neonatal Swiss mouse calvariae bone co-cultured with human MDA-MB-231 cells measured on day 7 post treatment by SYBR green-dye based RT-qPCR analysis; assay type: functional, tissue-based; details: Bone element
In short: (§2)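 Calvarial disk cultures ([…] Swiss pups) in BGJb plus 10% fetal calf serum were PBS-washed at day 7 and bead-homogenized in Qiazol. Aqueous-phase RNA was isolated, reverse-transcribed and run in triplicate real-time PCR with species-specific primers. Expression was normalized to ribosomal protein L32 mRNA. n = 3 or 4 cultures, ANOVA.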

[18] = tested on: Bone; experiment: Down regulation of RANKL expression in neonatal Swiss mouse calvariae bone co-cultured with human MDA-MB-231 cells measured on day 7 post treatment by SYBR green-dye based RT-qPCR analysis; assay type: functional, tissue-based; details: Bone element; in short: as §2
[19] = tested on: Bone; experiment: Effect on Col1A1 expression in neonatal Swiss mouse calvariae bone co-cultured with human MDA-MB-231 cells measured on day 7 post treatment by SYBR green-dye based RT-qPCR analysis; assay type: functional, tissue-based; details: Bone element; in short: as §2
[20] = tested on: Bone; experiment: Effect on osteocalcin expression in neonatal Swiss mouse calvariae bone co-cultured with human MDA-MB-231 cells measured on day 7 post treatment by SYBR green-dye based RT-qPCR analysis; assay type: functional, tissue-based; details: Bone element; in short: as §2
[21] = tested on: Bone; experiment: Effect on TRAP expression in neonatal Swiss mouse calvariae bone measured on day 7 post treatment by SYBR green-dye based RT-qPCR analysis; assay type: functional, tissue-based; details: Bone element; in short: as §2
[22] = tested on: Bone; experiment: Effect on RANKL expression in neonatal Swiss mouse calvariae bone measured on day 7 post treatment by SYBR green-dye based RT-qPCR analysis; assay type: functional, tissue-based; details: Bone element; in short: as §2
[23] = tested on: MDA-MB-231; experiment: Effect on ICAM expression in human MDA-MB-231 cells co-cultured with neonatal Swiss mouse calvariae bone measured on day 7 post treatment by SYBR green-dye based RT-qPCR analysis; assay type: functional, cell-based; in short: as §2
[24] = tested on: MDA-MB-231; experiment: Down regulation of ENPP1 expression in human MDA-MB-231 cells co-cultured with neonatal Swiss mouse calvariae bone measured on day 7 post treatment by SYBR green-dye based RT-qPCR analysis relative to control; assay type: functional; in short: as §2
[25] = tested on: MDA-MB-231; experiment: Effect on CTGF expression in human MDA-MB-231 cells co-cultured with neonatal Swiss mouse calvariae bone measured on day 7 post treatment by SYBR green-dye based RT-qPCR analysis; assay type: functional, cell-based; in short: as §2
[26] = tested on: MDA-MB-231; experiment: Down regulation of CCN3 expression in human MDA-MB-231 cells co-cultured with neonatal Swiss mouse calvariae bone measured on day 7 post treatment by SYBR green-dye based RT-qPCR analysis relative to control; assay type: functional; in short: as §2
[27] = tested on: MDA-MB-231; experiment: Effect on CCL2 expression in human MDA-MB-231 cells co-cultured with neonatal Swiss mouse calvariae bone measured on day 7 post treatment by SYBR green-dye based RT-qPCR analysis; assay type: functional, cell-based; in short: as §2
[28] = tested on: MDA-MB-231; experiment: Down regulation of IL-8 expression in human MDA-MB-231 cells co-cultured with neonatal Swiss mouse calvariae bone measured on day 7 post treatment by SYBR green-dye based RT-qPCR analysis; assay type: functional, cell-based; in short: as §2
[29] = tested on: MDA-MB-231; experiment: Down regulation of FGF5 expression in human MDA-MB-231 cells co-cultured with neonatal Swiss mouse calvariae bone measured on day 7 post treatment by SYBR green-dye based RT-qPCR analysis; assay type: functional, cell-based; in short: as §2
[30] = tested on: MDA-MB-231; experiment: Upregulation of BCL2L1 expression in human MDA-MB-231 cells co-cultured with neonatal Swiss mouse calvariae bone measured on day 7 post treatment by SYBR green-dye based RT-qPCR analysis; assay type: functional, cell-based; in short: as §2
[31] = tested on: MDA-MB-231; experiment: Upregulation of Fas expression in human MDA-MB-231 cells co-cultured with neonatal Swiss mouse calvariae bone measured on day 7 post treatment by SYBR green-dye based RT-qPCR analysis; assay type: functional, cell-based; in short: as §2
[32] = tested on: MDA-MB-231; experiment: Down regulation of CDH11 expression in human MDA-MB-231 cells co-cultured with neonatal Swiss mouse calvariae bone measured on day 7 post treatment by SYBR green-dye based RT-qPCR analysis

Compound: O=C1C2NN=C(c3ccc(Cl)cc3)C2C(c2ccc(C(F)(F)F)cc2)N1CCc1c[nH]c2ccccc12 (stereo unspecified)
- inhibition at 5 µM [1]: 90%
- TGI [2]: Active
- TGI [3]: Active
- TGI [4]: Active
- TGI [5]: Active

Compound: Cc1ccc(N2C(=O)C3C(C(c4ccc(Cl)cc4)=NN3C)C2c2cccc(F)c2)cc1Br (stereo unspecified)
- inhibition at 5 µM [1]: > 70%
- TGI [2]: Active
- TGI [3]: Active
- TGI [4]: Active
- TGI [5]: Active

Compound: COc1cccc(C2=NNC3C(=O)N(CCc4c[nH]c5ccccc45)C(c4cccc(F)c4)C23)c1 (stereo unspecified)
- inhibition at 5 µM [1]: 90%
- TGI [2]: Active
- TGI [3]: >50%
- TGI [4]: Active
- TGI [5]: >50%

Compound: COc1ccc(N2C(=O)C3NN=C(c4ccc(Cl)cc4)C3C2c2cccc(F)c2)cn1 (stereo unspecified)
- TGI [2]: Active
- TGI [3]: Active
- TGI [4]: Active
- TGI [5]: Active

Compound: O=C1C2NN=C(c3ccc(Cl)cc3)C2C(c2cccc(F)c2)N1c1cccc(Br)c1 (stereo unspecified)
- inhibition at 5 µM [1]: > 70%
- TGI [2]: Active
- TGI [3]: Active
- TGI [4]: Active
- TGI [5]: Active

Compound: O=C1C2NN=C(c3ccc(Cl)cc3)C2C(c2cccc(F)c2)N1CCc1cccnc1 (stereo unspecified)
- inhibition at 5 µM [1]: 40%
- TGI [2]: Active
- TGI [3]: Active
- TGI [4]: Active
- TGI [5]: Active

Compound: O=C1C2NN=C(c3ccc(Cl)cc3)C2C(c2cccc(F)c2)N1Cc1c[nH]c2ccccc12 (stereo unspecified)
- inhibition at 5 µM [1]: 20%
- TGI [2]: Active
- TGI [3]: Active
- TGI [4]: Active
- TGI [5]: Active

Compound: CCCN1N=C(c2ccc(Cl)cc2)C2C1C(=O)N(c1ccc(C)c(Br)c1)C2c1cccc(F)c1 (stereo unspecified)
- inhibition at 5 µM [1]: > 70%
- TGI [2]: Active
- TGI [3]: Active
- TGI [4]: Active
- TGI [5]: Active

Compound: Cc1ccc(N2C(=O)C3NN=C(c4ccc(Cl)cc4)C3C2c2cccc(C(F)(F)F)c2)cc1Br (stereo unspecified)
- inhibition at 5 µM [1]: > 70%
- TGI [2]: Active
- TGI [3]: Active
- TGI [4]: Active
- TGI [5]: Active

Compound: Cc1ccc(N2C(=O)C3C(C(c4ccc(Cl)cc4)=NN3C(C)C)C2c2cccc(F)c2)cc1Br (stereo unspecified)
- TGI [2]: Active
- TGI [3]: Active
- TGI [4]: Active
- TGI [5]: Active

Compound: O=C1C2NN=C(c3ccc(Cl)cc3)C2C(c2cccc(F)c2)N1CCc1c[nH]c2ccccc12 (stereo unspecified)
- Activity [6]: Dose-dependent effect
- IC50 [6]: 2.6 µM
- Activity [7]: Non-Toxic
- Activity [8]: inactive
- Activity [9]: inactive
- Activity [10]: Active
- Activity [11]: Non-Toxic
- Activity [12]: Non-Toxic
- Activity [13]: Non-Toxic
- Activity [14]: inactive
- Activity [15]: Not Active
- inhibition at 5 µM [1]: > 70%
- TGI [2]: 70%
- TGI [3]: 60%
- TGI [4]: 53%
- TGI [5]: 36%
- Activity [16]: Non-Toxic
- Activity [17]: Active
- Activity [18]: Active
- Activity [19]: inactive
- Activity [20]: inactive
- Activity [21]: inactive
- Activity [22]: Active
- Activity [23]: inactive
- Activity [24]: 90%
- Activity [25]: inactive
- Activity [26]: 90%
- Activity [27]: inactive
- Activity [28]: Active
- Activity [29]: inactive
- Activity [30]: Active
- Activity [31]: Active
- Activity [32]: Active

Compound: CC(C)N1N=C(c2ccc(Cl)cc2)C2C(c3cccc(F)c3)N(CCc3c[nH]c4ccccc34)C(=O)C21 (stereo unspecified)
- inhibition at 5 µM [1]: > 70%
- TGI [2]: Active
- TGI [3]: 40%
- TGI [4]: Active
- TGI [5]: 40%

Compound: O=C1C2C(C(c3ccc(Cl)cc3)=NN2C2CCCCC2)C(c2cccc(F)c2)N1CCc1c[nH]c2ccccc12 (stereo unspecified)
- inhibition [1]: inactive
- TGI [2]: Active
- TGI [3]: Active
- TGI [4]: Active
- TGI [5]: Active
